Active and inactive are the calls of the source. The calls are words filed in the database; no cut-off is given here.
How the values were obtained:
Plasmodium falciparum [1] = experiment: Antiplasmodial activity against Plasmodium falciparum D6 infected in RBCs by parasitic LDH release assay; assay type: functional, organism-based
How it was run: (§1)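 Infected erythrocytes at 2% parasitemia and 2% hematocrit, in RPMI 1640 with 10% human serum and amikacin 60 μg/mL, were exposed to serial dilutions under N2/O2/CO2 (90:5:5) at 37°C for 72 h. LDH was read with Malstat reagent (30 min), then NBT/PES in the dark (60 min), stopped with 5% acetic acid, at 650 nm. IC50 came from percent growth dose-response curves.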

[2] = Selectivity index, ratio of TC50 for african green monkey (Cercopithecus aethiops) Vero cells to IC50 for Plasmodium falciparum D6; assay type: toxicity, cell-based
Plasmodium falciparum [3] = experiment: Antiplasmodial activity against Plasmodium falciparum W2 infected in RBCs by parasitic LDH release assay; assay type: functional, organism-based; how it was run: as §1
[4] = Selectivity index, ratio of TC50 for african green monkey (Cercopithecus aethiops) Vero cells to IC50 for Plasmodium falciparum W2; assay type: toxicity, cell-based
[5] = Toxicity against african green monkey Vero cells; assay type: cell-based; details: chlorocebus sabaeus
How it was run: (§2)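 Cells seeded at 25,000 per well and incubated 24 h, then exposed to samples for 48 h. Viable cells were counted by neutral red, with DMSO as vehicle control. IC50 or TC50 values were derived from logarithmic plots of growth inhibition versus concentration.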

Leishmania donovani = experiment: Antileishmanial activity against Leishmania donovani promastigotes after 48 hrs by alamar blue assay; assay type: functional, organism-based; details: for IC50: read-out: IC50
SK-MEL = experiment: Cytotoxicity against human SK-MEL cells after 48 hrs by neutral red assay; assay type: functional, cell-based; how it was run: as §2
KB = experiment: Cytotoxicity against human KB cells after 48 hrs by neutral red assay; assay type: functional, cell-based; how it was run: as §2
BT-549 = experiment: Cytotoxicity against human BT549 cells after 48 hrs by neutral red assay; assay type: functional, cell-based; how it was run: as §2
SK-OV-3 = experiment: Cytotoxicity against human SKOV3 cells after 48 hrs by neutral red assay; assay type: functional, cell-based; details: sk-ov-3; how it was run: as §2
Vero = experiment: (§3) Toxicity against african green monkey Vero cells after 48 hrs by neutral red assay; assay type: cell-based; details: chlorocebus sabaeus, vero, 48 h; how it was run: as §2
[6] = Toxicity against pig LLC-PK11 cells after 48 hrs by neutral red assay; assay type: cell-based, Sus scrofa; details: for TC50: llc-pk11, 48 h; for CC50 at 48 h: LLC-PK11 cells, read-out: TC50; how it was run: as §2
Candida albicans = experiment: Antifungal activity against Candida albicans ATCC 90028 by modified CLSI/NCCLS method; assay type: functional, organism-based
Cryptococcus neoformans = experiment: Antifungal activity against Cryptococcus neoformans ATCC 90113 by modified CLSI/NCCLS method; assay type: functional, organism-based
Aspergillus fumigatus = experiment: Antifungal activity against Aspergillus fumigatus ATCC 90906 by modified CLSI/NCCLS method; assay type: functional, organism-based
Staphylococcus aureus [7] = experiment: Antibacterial activity against methicillin-resistant Staphylococcus aureus ATCC 43300 by modified CLSI/NCCLS method; assay type: functional, organism-based
Escherichia coli = experiment: Antibacterial activity against Escherichia coli ATCC 35218 by modified CLSI/NCCLS method; assay type: functional, organism-based
Pseudomonas aeruginosa = experiment: Antibacterial activity against Pseudomonas aeruginosa ATCC 27853 by modified CLSI/NCCLS method; assay type: functional, organism-based
[8] = tested on: Mycobacterium intracellulare; experiment: Antibacterial activity against Mycobacterium intracellular ATCC 23068 by Franzblau method; assay type: functional, organism-based
[9] = as §3; assay type: cell-based; details: chlorocebus sabaeus, Vero cells; read-out: TC50; how it was run: as §2
Nakaseomyces glabratus = experiment: Antifungal activity against Candida glabrata ATCC 90030 by modified CLSI/NCCLS method; assay type: functional, organism-based
Pichia kudriavzevii = experiment: Antifungal activity against Candida krusei ATCC 6258 by modified CLSI/NCCLS method; assay type: functional, organism-based
Staphylococcus aureus [10] = experiment: Antibacterial activity against Staphylococcus aureus ATCC 29213 by modified CLSI/NCCLS method; assay type: functional, organism-based
[11] = Homo sapiens, SK-MEL, 48 h, read-out: IC50
[12] = Homo sapiens, KB, 48 h, read-out: IC50
[13] = Homo sapiens, BT-549, 48 h, read-out: IC50
[14] = Candida albicans, ATCC 90028, read-out: IC50
[15] = Nakaseomyces glabratus, ATCC 90030, read-out: IC50
[16] = Pichia kudriavzevii, ATCC 6258, read-out: IC50
[17] = Aspergillus fumigatus, ATCC 90906, read-out: IC50
[18] = Escherichia coli, ATCC 35218, read-out: IC50
[19] = Mycobacterium intracellulare, ATCC 23068, read-out: IC50

Row | Structure (SMILES) | IC50 (Plasmodium falciparum [1]) [nM] | selectivity ratio [2] | IC50 (Plasmodium falciparum [3]) [nM] | selectivity ratio [4] | CC50 [5] [µM] | IC50 (Leishmania donovani; Leishmania donovani, 48 h) [µM] | IC50 (SK-MEL; sk-mel) | IC50 (KB; kb) | IC50 (BT-549; bt-549) | IC50 (SK-OV-3) | TC50 (Vero) | IC50 (Candida albicans) | IC50 (Cryptococcus neoformans) [µM] | IC50 (Aspergillus fumigatus) | IC50 (Staphylococcus aureus [7]) | IC50 (Escherichia coli) | IC50 (Pseudomonas aeruginosa) | IC50 [8] | IC90 (Leishmania donovani; Leishmania donovani, 48 h) [µM] | CC50 at 48 h [6] [nM] | also measured
1 | C[C@H]1[C@@H](OC/C=C\CO)O[C@@H]2O[C@@]3(C)CC[C@H]4[C@H](C)CC[C@@H]1[C@@]24OO3 | 6.2 | > 2160 | 7.6 | > 1760 | > 13.4 | 42.3 | Not Active | Not Active | Not Active | Not Active | Not Active | Not Active | 0.56 | Not Active | Not Active | Not Active | Not Active | Not Active | – | – | IC90 (Leishmania donovani): inactive; TC50 [6]: Not Active
2 | C[C@H]1[C@@H](OCC[C@H](O)CO[C@H]2O[C@@H]3O[C@@]4(C)CC[C@H]5[C@H](C)CC[C@@H]([C@H]2C)[C@@]35OO4)O[C@@H]2O[C@@]3(C)CC[C@H]4[C@H](C)CC[C@@H]1[C@@]24OO3 | 43.8 | > 170 | 45.4 | > 164 | > 7.45 | 2.5 | – | – | – | Not Active | – | – | 1.6 | – | – | – | Not Active | – | 9.4 | 100 | IC50 (SK-MEL; [11]): 240 nM; IC50 (KB; [12]): 160 nM; IC50 (BT-549; [13]): 80 nM; CC50 at 48 h [9]: > 1570 nM; IC50 (Candida albicans; [14]): 10.2 µM; IC50 (Nakaseomyces glabratus; [15]): > 31.3 µM; IC50 (Pichia kudriavzevii; [16]): > 31.3 µM; IC50 (Aspergillus fumigatus; [17]): 5.24 µM; IC50 (Staphylococcus aureus [10]; Staphylococcus aureus, ATCC 29213, read-out: IC50): 16.5 µM; IC50 (Staphylococcus aureus [7]; Staphylococcus aureus, ATCC 43300, read-out: IC50): > 31.3 µM; IC50 (Escherichia coli; [18]): 13.6 µM; IC50 [8, 19]: > 31.3 µM
3 | C[C@H]1[C@@H](OC[C@@H](O)[C@@H](O)CO[C@H]2O[C@@H]3O[C@@]4(C)CC[C@H]5[C@H](C)CC[C@@H]([C@H]2C)[C@@]35OO4)O[C@@H]2O[C@@]3(C)CC[C@H]4[C@H](C)CC[C@@H]1[C@@]24OO3 (relative stereo) | 6.7 | > 1080 | 5.2 | > 1400 | > 7.26 | – | Not Active | Not Active | Not Active | Not Active | Not Active | – | 1.22 | – | Not Active | – | Not Active | Not Active | 22.9 | – | TC50 [6]: Not Active; IC50 (Candida albicans; [14]): 6.11 µM; IC50 (Aspergillus fumigatus; [17]): 30.5 µM; IC50 (Escherichia coli; [18]): 15.3 µM
4 | C[C@H]1[C@@H](Oc2cccc(N[C@@H]3[C@H](C)O[C@@H]4O[C@@]5(C)CC[C@H]6[C@H](C)CC[C@@H]3[C@@]46OO5)c2)O[C@@H]2O[C@@]3(C)CC[C@H]4[C@H](C)CC[C@@H]1[C@@]24OO3 | 5.8 | > 1290 | 5.9 | > 1250 | > 7.41 | 24.9 | Not Active | Not Active | Not Active | Not Active | Not Active | Not Active | 0.16 | Not Active | Not Active | – | Not Active | Not Active | 62.3 | – | TC50 [6]: Not Active; IC50 (Escherichia coli; [18]): 8.57 µM
5 | C[C@H]1[C@@H](OCC(=O)CO)O[C@@H]2O[C@@]3(C)CC[C@H]4[C@H](C)CC[C@@H]1[C@@]24OO3 | 7.9 | > 1700 | 7 | > 1900 | > 13.3 | 25.8 | Not Active | Not Active | Not Active | Not Active | Not Active | – | 6.48 | Not Active | Not Active | Not Active | Not Active | Not Active | 112 | 20800 | IC50 (Candida albicans; [14]): > 56.1 µM; IC50 (Nakaseomyces glabratus): Not Active; IC50 (Pichia kudriavzevii; [16]): > 56.1 µM; IC50 (Staphylococcus aureus [10]): Not Active
6 | C[C@H]1[C@@H](OC[C@@H]2O[C@@H]2CO[C@H]2O[C@@H]3O[C@@]4(C)CC[C@H]5[C@H](C)CC[C@@H]([C@H]2C)[C@@]35OO4)O[C@@H]2O[C@@]3(C)CC[C@H]4[C@H](C)CC[C@@H]1[C@@]24OO3 (relative stereo) | 45.5 | > 164 | 47.1 | > 159 | > 7.47 | 3.9 | – | – | – | Not Active | – | – | 31.4 | – | Not Active | Not Active | – | Not Active | 47.1 | 680 | IC50 (SK-MEL; [11]): 220 nM; IC50 (KB; [12]): 470 nM; IC50 (BT-549; [13]): 300 nM; CC50 at 48 h [9]: > 1570 nM; IC50 (Candida albicans; [14]): > 31.4 µM; IC50 (Nakaseomyces glabratus; [15]): > 31.4 µM; IC50 (Pichia kudriavzevii): Not Active; IC50 (Aspergillus fumigatus; [17]): > 31.4 µM; IC50 (Staphylococcus aureus [10]): Not Active; IC50 (Pseudomonas aeruginosa; Pseudomonas aeruginosa, ATCC 27853, read-out: IC50): > 31.4 µM
7 | C[C@H]1[C@@H](OCC[C@@H](CO[C@H]2O[C@@H]3O[C@@]4(C)CC[C@H]5[C@H](C)CC[C@@H]([C@H]2C)[C@@]35OO4)O[C@H]2O[C@@H]3O[C@@]4(C)CC[C@H]5[C@H](C)CC[C@@H]([C@H]2C)[C@@]35OO4)O[C@@H]2O[C@@]3(C)CC[C@H]4[C@H](C)CC[C@@H]1[C@@]24OO3 | 298 | 18 | 243 | 22 | 5.25 | 5 | – | – | – | Not Active | – | Not Active | 16.6 | Not Active | Not Active | Not Active | Not Active | – | 44.2 | 70 | IC50 (SK-MEL; [11]): 240 nM; IC50 (KB; [12]): 110 nM; IC50 (BT-549; [13]): 60 nM; CC50 at 48 h [9]: > 1100 nM; IC50 (Nakaseomyces glabratus): Not Active; IC50 (Pichia kudriavzevii): Not Active; IC50 (Staphylococcus aureus [10]): Not Active; IC50 [8, 19]: > 22.1 µM
8 | C[C@H]1[C@@H](OCc2cc(O)cc(O)c2)O[C@@H]2O[C@@]3(C)CC[C@H]4[C@H](C)CC[C@@H]1[C@@]24OO3 | 20.9 | > 560 | 20.7 | > 567 | > 11.7 | 5.7 | Not Active | Not Active | Not Active | Not Active | Not Active | Not Active | 18.6 | Not Active | Not Active | – | Not Active | – | 24.6 | 2460 | IC50 (Nakaseomyces glabratus): Not Active; IC50 (Pichia kudriavzevii): Not Active; IC50 (Staphylococcus aureus [10]): Not Active; IC50 (Escherichia coli; [18]): 48.6 µM; IC50 [8, 19]: > 49.2 µM

Reference: ChEMBL document CHEMBL1153083, “Antiprotozoal, anticancer and antimicrobial activities of dihydroartemisinin acetal dimers and monomers” (Bioorg Med Chem, 2009)
